In ChEMBL document CHEMBL1126205, “Novel spirosuccinimides with incorporated isoindolone and benzisothiazole 1,1-dioxide moieties as aldose reductase inhibitors and antihyperglycemic agents” (1992):
The source made the active and inactive calls. No cut-off for these calls is given here.

Assays:
[1] = test system: Rattus norvegicus; experiment: In vivo galactitol inhibitory activity measured by its ability to inhibit galactitol accumulation in diaphragm at 46 mg/Kg/day; NS=Not significant (% Inhibition); assay type: functional, organism-based
Outline: (§1)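 Rats (n = 6) fed 20% galactose for 4 days, with compound given in the diet at the stated mg/kg per day. Galactitol accumulation in lens, sciatic nerve or diaphragm is scored as percent inhibition versus the non-treated group, as means of 3–8 drug-treated tissue samples. Dunnett's multiple comparison test applies; NS means p > 0.05.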

[2] = test system: Rattus norvegicus; experiment: In vivo galactitol inhibitory activity measured by its ability to inhibit galactitol accumulation in sciatic nerve at 46 mg/Kg/day; NS=Not significant (% Inhibition); assay type: functional, organism-based
Outline: (§2)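 Rats (n = 6) fed 20% galactose for 4 days, with compound given in the diet at the stated daily dose. Galactitol accumulation was measured in lens, sciatic nerve and diaphragm, and % inhibition was taken versus the nontreated group. Means are from three to eight drug-treated tissue samples. Dunnett's multiple comparison test was applied, with p > 0.05 reported as not significant.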

[3] = test system: Rattus norvegicus; experiment: In vivo galactitol inhibitory activity measured by its ability to inhibit galactitol accumulation in lens at 46 mg/Kg/day; assay type: functional; settings: Lens of camera-type eye; outline: as §1
[4] = test system: Rattus norvegicus; experiment: In vivo galactitol inhibitory activity measured by its ability to inhibit galactitol accumulation in lens at 32 mg/Kg/day; assay type: functional; settings: Lens of camera-type eye; outline: as §1
[5] = test system: Rattus norvegicus; experiment: In vivo galactitol inhibitory activity measured by its ability to inhibit galactitol accumulation in sciatic nerve at 32 mg/Kg/day; assay type: functional; outline: as §2
[6] = molecular target: Aldo-keto reductase family 1 member B1 (Bos taurus) (UniProt P16116); experiment: In vitro aldose reductase inhibitory activity measured by NADPH-dependent inhibition of glyceraldehyde reduction in a partially purified bovine lens preparation at 10E-6 M
Outline: (§3)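 Aldose reductase partially purified from bovine lens. Inhibition of NADPH-dependent glyceraldehyde reduction is measured at the single stated concentration and reported as percent inhibition, the mean of two determinations.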

[7] = molecular target: Aldo-keto reductase family 1 member B1 (Bos taurus) (UniProt P16116); experiment: In vitro aldose reductase inhibitory activity measured by NADPH-dependent inhibition of glyceraldehyde reduction in a partially purified bovine lens preparation at 10E-7 M; outline: as §3
[8] = test system: Rattus norvegicus; experiment: In vivo galactitol inhibitory activity measured by its ability to inhibit galactitol accumulation in sciatic nerve at 4 mg/Kg/day; NS=Not significant (% Inhibition); assay type: functional, organism-based; outline: as §2
[9] = test system: Mus musculus; experiment: Antihyperglycemic activity measured as percent decrease in mice plasma glucose at 100 mg/Kg/day; assay type: functional
Outline: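 Male db/db (C57BL/KsJ) mice, 4–6 per group, dosed at 100 mg/kg per day. Plasma glucose of the drug-treated group is expressed as percent decrease relative to a vehicle-treated control group. Values are mean ± SE, with p < 0.05 marked.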

[10] = test system: Rattus norvegicus; experiment: In vivo galactitol inhibitory activity measured by its ability to inhibit galactitol accumulation in lens at 4 mg/Kg/day; NS=Not significant (% Inhibition); assay type: functional, organism-based; settings: Lens of camera-type eye; outline: as §1
[11] = test system: Rattus norvegicus; experiment: In vivo galactitol inhibitory activity measured by its ability to inhibit galactitol accumulation in diaphragm at 4 mg/Kg/day; NS=Not significant (% Inhibition); assay type: functional, organism-based; outline: as §1
[12] = test system: Rattus norvegicus; experiment: In vivo galactitol inhibitory activity measured by its ability to inhibit galactitol accumulation in sciatic nerve at 3 mg/Kg/day; NS=Not significant; assay type: functional, organism-based; outline: as §2
[13] = test system: Rattus norvegicus; experiment: In vivo galactitol inhibitory activity measured by its ability to inhibit galactitol accumulation in diaphragm at 3 mg/Kg/day; NS=Not significant; assay type: functional, organism-based; outline: as §1
[14] = test system: Rattus norvegicus; experiment: In vivo galactitol inhibitory activity measured by its ability to inhibit galactitol accumulation in lens at 3 mg/Kg/day; NS=Not significant; assay type: functional, organism-based; settings: Lens of camera-type eye; outline: as §1
[15] = test system: Rattus norvegicus; experiment: In vivo galactitol inhibitory activity measured by its ability to inhibit galactitol accumulation in diaphragm at 10 mg/Kg/day; assay type: functional; outline: as §1
[16] = test system: Rattus norvegicus; experiment: In vivo galactitol inhibitory activity measured by its ability to inhibit galactitol accumulation in sciatic nerve at 3 mg/Kg/day; NS=Not significant (% Inhibition); assay type: functional, organism-based; outline: as §2
[17] = test system: Rattus norvegicus; experiment: In vivo galactitol inhibitory activity measured by its ability to inhibit galactitol accumulation in diaphragm at 6 mg/Kg/day; assay type: functional; outline: as §1
[18] = test system: Rattus norvegicus; experiment: In vivo galactitol inhibitory activity measured by its ability to inhibit galactitol accumulation in sciatic nerve at 10 mg/Kg/day; assay type: functional; outline: as §2
[19] = test system: Rattus norvegicus; experiment: In vivo galactitol inhibitory activity measured by its ability to inhibit galactitol accumulation in lens at 10 mg/Kg/day; NS=Not significant (% Inhibition); assay type: functional; settings: Lens of camera-type eye; outline: as §1
[20] = test system: Rattus norvegicus; experiment: In vivo galactitol inhibitory activity measured by its ability to inhibit galactitol accumulation in diaphragm at 3 mg/Kg/day; assay type: functional; outline: as §1
[21] = test system: Rattus norvegicus; experiment: In vivo galactitol inhibitory activity measured by its ability to inhibit galactitol accumulation in lens at 6 mg/Kg/day; assay type: functional, Lens of camera-type eye; settings: Rattus norvegicus, Lens of camera-type eye; outline: as §1
[22] = test system: Rattus norvegicus; experiment: In vivo galactitol inhibitory activity measured by its ability to inhibit galactitol accumulation in sciatic nerve at 6 mg/Kg/day; NS=Not significant (% Inhibition); assay type: functional, organism-based; outline: as §2
[23] = test system: Rattus norvegicus; experiment: In vivo galactitol activity by measuring its ability to inhibit galactitol accumulation in diaphragm at 6 mg/Kg/day; assay type: functional; outline: as §1
[24] = test system: Rattus norvegicus; experiment: In vivo galactitol inhibitory activity measured by its ability to inhibit galactitol accumulation in lens at 3 mg/Kg/day; NS=Not significant (% Inhibition); assay type: functional, organism-based; settings: Lens of camera-type eye; outline: as §1
[25] = test system: Rattus norvegicus; experiment: In vivo galactitol inhibitory activity measured by its ability to inhibit galactitol accumulation in lens at 6 mg/Kg/day; NS=Not significant (% Inhibition); assay type: functional, organism-based; settings: Lens of camera-type eye; outline: as §1
[26] = test system: Rattus norvegicus; experiment: In vivo galactitol inhibitory activity measured by its ability to inhibit galactitol accumulation in sciatic nerve at 9 mg/Kg/day; assay type: functional; outline: as §2
[27] = test system: Rattus norvegicus; experiment: In vivo galactitol inhibitory activity measured by its ability to inhibit galactitol accumulation in sciatic nerve at 6 mg/Kg/day; assay type: functional; outline: as §2
[28] = test system: Rattus norvegicus; experiment: In vivo galactitol inhibitory activity measured by its ability to inhibit galactitol accumulation in lens at 9 mg/Kg/day; NS=Not significant (% Inhibition); assay type: functional, organism-based; settings: Lens of camera-type eye; outline: as §2
[29] = test system: Rattus norvegicus; experiment: In vivo galactitol inhibitory activity measured by its ability to inhibit galactitol accumulation in diaphragm at 9 mg/Kg/day; assay type: functional; outline: as §1
[30] = test system: Rattus norvegicus; experiment: In vivo galactitol inhibitory activity measured by its ability to inhibit galactitol accumulation in diaphragm at 3 mg/Kg/day; NS=Not significant (% Inhibition); assay type: functional, organism-based; outline: as §1
[31] = test system: Rattus norvegicus; experiment: In vivo galactitol inhibitory activity measured by its ability to inhibit galactitol accumulation in diaphragm at 6 mg/Kg/day; NS=Not significant (% Inhibition); assay type: functional, organism-based; outline: as §1
[32] = test system: Rattus norvegicus; experiment: In vivo galactitol inhibitory activity measured by its ability to inhibit galactitol accumulation in sciatic nerve at 10 mg/Kg/day; NS=Not significant (% Inhibition); assay type: functional, organism-based; outline: as §2
[33] = test system: Rattus norvegicus; experiment: In vivo galactitol inhibitory activity measured by its ability to inhibit galactitol accumulation in sciatic nerve at 3 mg/Kg/day; assay type: functional; outline: as §2
[34] = test system: Rattus norvegicus; experiment: In vivo galactitol inhibitory activity measured by its ability to inhibit galactitol accumulation in diaphragm at 9 mg/Kg/day; NS=Not significant (% Inhibition); assay type: functional, organism-based; outline: as §1
[35] = test system: Rattus norvegicus; experiment: In vivo galactitol inhibitory activity measured by its ability to inhibit galactitol accumulation in sciatic nerve at 9 mg/Kg/day; NS=Not significant (% Inhibition); assay type: functional, organism-based; outline: as §2

Question: Which inhibition [1] does the source give for `O=C(O)CN1C(=O)c2ccccc2C12CC(=O)NC2=O` (stereo unspecified) here?
Answer: inactive

Question: And the inhibition [2]?
Answer: inactive

Question: What about the inhibition in vivo at 46 mg/kg/day [3] of the same compound?
Answer: 17%

Question: With `CN1C(=O)c2cccc(Cl)c2C12CC(=O)NC2=O` (stereo unspecified) as the compound, how does the inhibition in vivo at 32 mg/kg/day [4] read?
Answer: 13%

Question: What about the inhibition in vivo at 32 mg/kg/day [5] of the same compound?
Answer: 32%

Question: What about the inhibition [6] of the same compound?
Answer: 57%

Question: And the inhibition [7]?
Answer: 19%

Question: How did the inhibition [8] turn out when `CCCN1C(=O)c2cc(Cl)c(Cl)cc2C12CC(=O)NC2=O` (stereo unspecified) was run?
Answer: inactive

Question: And the Decrease [9]?
Answer: <15%

Question: And the inhibition [10]?
Answer: inactive

Question: And the inhibition [11]?
Answer: inactive

Question: Which inhibition [12] does the source give for `CCN1C(=O)c2ccc(Cl)cc2C12CC(=O)NC2=O` (stereo unspecified) here?
Answer: inactive

Question: And the inhibition [6]?
Answer: 37%

Question: What about the inhibition [7] of the same compound?
Answer: 14%

Question: What about the Decrease [9] of the same compound?
Answer: <15%

Question: And the inhibition [13]?
Answer: inactive

Question: And the inhibition [14]?
Answer: inactive

Question: How did the inhibition in vivo at 10 mg/kg/day [15] turn out when `Cc1cccc2c1C(=O)N(C)C21CC(=O)NC1=O` (stereo unspecified) was run?
Answer: 69%

Question: And the inhibition [6]?
Answer: 59%

Question: And the inhibition [7]?
Answer: 11%

Question: What about the inhibition [16] of the same compound?
Answer: inactive

Question: And the inhibition in vivo at 6 mg/kg/day [17]?
Answer: 57%

Question: What about the Inhibition [18] of the same compound?
Answer: 50%

Question: And the inhibition in vivo at 10 mg/kg/day ([18]; Rattus norvegicus, Sciatic nerve)?
Answer: 63%

Question: And the inhibition in vivo at 10 mg/kg/day [19]?
Answer: 29%

Question: What about the inhibition in vivo at 3 mg/kg/day [20] of the same compound?
Answer: 37%

Question: What about the inhibition [14] of the same compound?
Answer: inactive

Question: What about the inhibition in vivo at 6 mg/kg/day [21] of the same compound?
Answer: 28%

Question: What about the inhibition [22] of the same compound?
Answer: inactive

Question: With `CN1C(=O)c2ccc(Cl)cc2C12CC(=O)NC2=O` (single isomer, unassigned; (-)) as the compound, how does the inhibition in vivo at 6 mg/kg/day [23] read?
Answer: 24%

Question: Which inhibition [24] does the source give for `CN1C(=O)c2cc(-c3ccccc3)ccc2C12CC(=O)NC2=O` (stereo unspecified) here?
Answer: inactive

Question: What about the inhibition [25] of the same compound?
Answer: inactive

Question: And the inhibition in vivo at 9 mg/kg/day [26]?
Answer: 34%

Question: And the inhibition in vivo at 6 mg/kg/day [27]?
Answer: 27%

Question: What about the inhibition [6] of the same compound?
Answer: 81%

Question: And the inhibition [7]?
Answer: 37%

Question: What about the inhibition [16] of the same compound?
Answer: inactive

Question: And the inhibition in vivo at 6 mg/kg/day [17]?
Answer: 43%

Question: What about the inhibition [28] of the same compound?
Answer: inactive

Question: What about the Decrease [9] of the same compound?
Answer: <15%

Question: What about the inhibition in vivo at 9 mg/kg/day [29] of the same compound?
Answer: 55%

Question: And the inhibition in vivo at 3 mg/kg/day [20]?
Answer: 29%

Question: For `COC(=O)c1ccc2c(c1)C1(CC(=O)NC1=O)N(C)C2=O` (stereo unspecified), which inhibition [24] is on record?
Answer: inactive

Question: What about the inhibition [30] of the same compound?
Answer: inactive

Question: What about the inhibition [25] of the same compound?
Answer: inactive

Question: And the inhibition in vivo at 10 mg/kg/day [15]?
Answer: 16%

Question: And the inhibition [31]?
Answer: inactive

Question: And the inhibition [6]?
Answer: 49%

Question: What about the inhibition [7] of the same compound?
Answer: 14%

Question: What about the inhibition [16] of the same compound?
Answer: inactive

Question: What about the inhibition [32] of the same compound?
Answer: inactive

Question: And the Decrease [9]?
Answer: <15%

Question: And the inhibition [19]?
Answer: inactive

Question: What about the inhibition [22] of the same compound?
Answer: inactive

Question: For `CN1C(=O)c2c(Cl)cccc2C12CC(=O)NC2=O` (stereo unspecified), which inhibition [24] is on record?
Answer: inactive

Question: And the inhibition [30]?
Answer: inactive

Question: And the inhibition [25]?
Answer: inactive

Question: And the inhibition [31]?
Answer: inactive

Question: What about the inhibition [6] of the same compound?
Answer: 65%

Question: And the inhibition [7]?
Answer: 29%

Question: What about the inhibition in vivo at 3 mg/kg/day [33] of the same compound?
Answer: 21%

Question: What about the inhibition [28] of the same compound?
Answer: inactive

Question: And the Decrease [9]?
Answer: <15%

Question: What about the inhibition [34] of the same compound?
Answer: inactive

Question: And the inhibition [22]?
Answer: inactive

Question: What about the inhibition [35] of the same compound?
Answer: inactive
